Reference: ChEMBL document CHEMBL3085765, “The synthesis, antiviral, cytostatic and cytotoxic evaluation of a new series of acyclonucleotide analogues with a 1,2,3-triazole linker” (Eur J Med Chem, 2013)

Tests used:
Felid alphaherpesvirus 1 = assay: Antiviral activity against Feline herpesvirus infected in cat CRFK cells assessed as inhibition of virus-induced cytopathicity; type: functional, organism-based; conditions: Felid alphaherpesvirus 1, CRFK
Outline: (§1)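 Confluent monolayers (HEL for HSV-1 KOS and HSV-2 G; CRFK for feline herpes virus) in 96-well plates inoculated with 100 CCID50 of virus in presence of varying compound concentrations (100, 20, 4, … μM). Cytopathicity scored when complete in untreated infected controls; EC50 = concentration inhibiting virus-induced cytopathicity by 50%.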

HeLa = assay: Cytostatic activity against human HeLa cells after 3 days by coulter ZI particle counting analysis; type: functional, cell-based; conditions: 72 h
Outline: (§2)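 Cells seeded in 96-well plates and grown with or without serial dilutions of compound, 2 days for L1210 and 3 days for CEM and HeLa. IC50 taken as concentration inhibiting cell proliferation by 50%.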

CCRF-CEM = assay: Cytostatic activity against human CEM cells after 3 days by coulter ZI particle counting analysis; type: functional, cell-based; conditions: 72 h; outline: as §2
Human alphaherpesvirus 2 = assay: Antiviral activity against Herpes simplex virus 2 G infected in human HEL cells assessed as inhibition of virus-induced cytopathicity; type: functional, organism-based; conditions: Human alphaherpesvirus 2, strain G; outline: as §1
Human alphaherpesvirus 1 = assay: Antiviral activity against Herpes simplex virus 1 KOS infected in human HEL cells assessed as inhibition of virus-induced cytopathicity; type: functional, organism-based; conditions: Human alphaherpesvirus 1, KOS; outline: as §1
L1210 = assay: Cytostatic activity against mouse L1210 cells after 2 days by coulter ZI particle counting analysis; type: functional, cell-based; conditions: L1210, 48 h; outline: as §2

Row | Compound | EC50 (Felid alphaherpesvirus 1) [µM] | IC50 (HeLa) [µM] | IC50 (CCRF-CEM) [µM] | EC50 (Human alphaherpesvirus 2) [µM] | EC50 (Human alphaherpesvirus 1) [µM] | IC50 (L1210) [µM]
1 | CCOP(=O)(CCCn1cc(Cn2c(=O)n(C(=O)c3ccccc3)c(=O)c3ccccc32)nn1)OCC | 24 | 129 | 44 | 17 | 17 | > 200
2 | CCOP(=O)(CCCn1cc(Cn2ccc(=O)n(C(=O)c3ccccc3)c2=O)nn1)OCC | > 200 | > 200 | > 200 | > 200 | > 200 | > 200
